Reference: ChEMBL document CHEMBL1138243, “Design of mechanism-based inhibitors of transthyretin amyloidosis: studies with biphenyl ethers and new structural templates” (J Med Chem, 2007)

What was measured:
Transthyretin [1] = biological target: T1, Transthyretin (Homo sapiens, UniProt P02766); test: Inhibition of transthyretin fibril formation at pH 4.4 at 50 uM; assay type: functional; parameters: scale not given: the % may be the effect or the level left
Transthyretin [2] = biological target: T1, Transthyretin; test: Inhibition of transthyretin amyloidosis assessed as fibril formation pH 4.4 at 100 uM; assay type: functional
Method in brief: (§1)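 Library screen of acid-mediated TTR fibril formation at pH 4.4 with inhibitor at 100 µM. TTR was at 7.2 µM.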

Transthyretin [3] = biological target: T1, Transthyretin; test: Inhibition of transthyretin fibril formation at pH 4.4 at 100 uM; assay type: functional; method in brief: as §1
Transthyretin [4] = biological target: T1, Transthyretin; test: Inhibition of transthyretin fibril formation assessed as turbidity at 21.6 uM at pH 4.4 after 3 hrs; assay type: functional
Method in brief: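 Kinetics run with 7.2 µM TTR plus 21.6 µM inhibitor at pH 4.4, 37 °C. Turbidity at 340 nm was followed for 3 h. Initial fibrillization rate came from the linear slope of A340 versus time. Three experiments in triplicate.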

Transthyretin [5] = biological target: T1, Transthyretin; test: Inhibition of transthyretin amyloidosis assessed as fibril formation at 21.6 uM at pH 4.4 relative to control; assay type: functional; parameters: scale not given: the % may be the effect or the level left
Method in brief: (§2)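 WT TTR tetramer (7.2 µM) in pH 7 phosphate/KCl/EDTA was preincubated 1 h at 25 °C with inhibitor (7.2 or 21.6 µM; 1:1 or 1:3) in 1% DMSO. It was then diluted with pH 4.4 acetate/KCl/EDTA buffer and held stagnant 72 h at 37 °C. Turbidity was read at 340 nm as % fibril formation versus untreated (100%). Mean of five experiments.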

Transthyretin [6] = biological target: T1, Transthyretin; test: Inhibition of transthyretin amyloidosis assessed as fibril formation at 7.2 uM at pH 4.4 relative to control; assay type: functional; parameters: scale not given: the % may be the effect or the level left; method in brief: as §2
[7] = Cytotoxicity against TTR-induced […] cells assessed as viability at 50 uM after 72 hrs; assay type: functional; conditions: Mus musculus, N2a, read-out: Activity
Neuro2a = test: Cytotoxicity against […] cells at 50 uM; assay type: functional, cell-based; conditions: Mus musculus
Transthyretin [8] = biological target: T1, Transthyretin; test: Stabilization of urea-induced transthyretin dissociation at 5.4 uM at pH 7.2 after […] relative to control

SMILES	percent fibril formation relative to control (Transthyretin [2])	inhibition (Transthyretin [3])	other results
O=Cc1ccc(Oc2ccc([N+](=O)[O-])cc2[N+](=O)[O-])c(O)c1	–	–	Activity (Transthyretin [1]): 40.5%
COc1cc(CO)ccc1Oc1ccccc1	–	–	Activity (Transthyretin [1]): 61.2%
COc1cc(COC(C)=O)ccc1Oc1ccc([N+](=O)[O-])cc1[N+](=O)[O-]	–	–	Activity (Transthyretin [1]): 69%
Cc1ccc(/C=c2/sc3nc4ccccc4n3c2=O)cc1	125%	0%	–
CCOC(=O)c1c(N)sc(C(=O)Nc2cc(C)cc(C)c2)c1C	87.8%	12.2%	–
Cn1ncc(/N=C/c2ccccc2O)c1C(=O)N1CCOCC1	50%	50%	–
COc1ccc(NC(=S)N(CCCN2CCOCC2)Cc2cccs2)cc1	102%	0%	–
Cc1nc2ccc(Cl)cc2c(O)c1CN1CCCC1	81.8%	18.2%	–
COc1ccc(NC(=S)N(CCCN2CCOCC2)Cc2cccnc2)cc1	98.6%	1.4%	–
CCC(=O)NC(c1ccc2c(c1)OCO2)c1cc(Cl)c2cccnc2c1O (stereo unspecified)	41.9%	58.1%	–
O=C(Nc1c2c(nn1-c1cccc(Cl)c1)C[S+]([O-])C2)c1ccccc1F (stereo unspecified)	89.5%	10.4%	–
CCOC(=O)c1c(N)sc(C(=O)NC2CCCCC2)c1C	58.1%	41.9%	–
O=C1OC(c2ccc(Cl)cc2Cl)=N/C1=C\c1cccs1	136%	0%	–
COc1cc(C(=O)O)ccc1Oc1ccc([N+](=O)[O-])cc1[N+](=O)[O-]	–	–	Activity (Transthyretin [1]): 48%
Cc1ccn2c(Nc3ccc(F)cc3)c(-c3ccccn3)nc2c1	162%	0%	–
Oc1ccc(Nc2nc(-c3ccc(Cl)cc3)nc3ccccc23)cc1	96%	4.06%	–
COc1cc(CCl)ccc1Oc1ccc([N+](=O)[O-])cc1[N+](=O)[O-]	–	–	Activity (Transthyretin [1]): 79%
CCCCN(CC)Cc1c(C)nc2c(ccc3ccccc32)c1O	75.7%	24.3%	–
O=C1CSC(c2ccc(Cl)cc2Cl)N1c1ccc(Cl)cc1 (stereo unspecified)	20.3%	79.7%	–
COc1ccc(/C=C2\SC(=S)N(c3ccc(O)cc3)C2=O)cc1	281%	0%	–
O=C(O)C1CSC(c2ccc(Cl)cc2)N1 (stereo unspecified)	142%	0%	–
Cc1nc2c(C(=O)NCc3ccc(F)cc3)cnn2c(O)c1Cc1ccccc1F	46.9%	53.1%	–
Cn1c(=O)c2c(nc(Oc3ccc(-n4cnnn4)cc3)n2C)n(C)c1=O	155%	0%	–
O=C1NC(=S)S/C1=C\c1ccc(-c2cc(Cl)ccc2Cl)o1	286%	0%	–
COc1cc(C=O)ccc1Oc1ccc([N+](=O)[O-])cc1[N+](=O)[O-]	–	–	Activity (Transthyretin [1]): 66%

SMILES	percent fibril formation relative to control (Transthyretin [2])	inhibition (Transthyretin [3])	other results
NC(=O)CSc1ncc(-c2ccc(Cl)cc2)[nH]1	39.2%	60.8%	–
O=C(Nc1c2c(nn1-c1ccc(F)cc1)C[S+]([O-])C2)c1ccccc1F (stereo unspecified)	104%	0%	–
CSC1=NSC2=NC(=O)/C(=C\c3ccc[nH]3)C(=N)N12	202%	0%	–
Oc1ccc(-c2nc3ncccn3c2Nc2ccc(Cl)cc2)cc1	135%	0%	–
Clc1ccc2nc(-c3ccc(Cl)s3)c(NC3CCCCC3)n2c1	138%	0%	–
O=C(O)C1CSC(c2c(F)cccc2Cl)N1 (stereo unspecified)	20.3%	79.7%	–
Fc1ccccc1NC(=S)N(CCCN1CCOCC1)Cc1cccnc1	99.3%	0.7%	–
Oc1cc(CCl)ccc1Oc1ccc(Cl)cc1Cl	–	–	inhibition (Transthyretin [4]): > 80%; Activity (Transthyretin [5]): 0%; Activity (Transthyretin [6]): 5%; viability at 50 µM [7]: 86%; Activity (Neuro2a): Not toxic; Activity (Transthyretin [1]): 0%; Activity (Transthyretin [8]): < 5%
O=C(NC(c1ccccc1)c1cc(Cl)c2cccnc2c1O)c1cccnc1 (stereo unspecified)	29.6%	70.4%	–
O=C(O)c1ccc(Oc2ccc([N+](=O)[O-])cc2[N+](=O)[O-])c(O)c1	–	–	Activity (Transthyretin [1]): 75%
O=C(NCc1ccco1)c1cc(Sc2cccc(Cl)c2)nc2ccccc12	60.7%	39.3%	–
CCCCC1NC(C(=O)O)CS1 (stereo unspecified)	128%	0%	–
Oc1ccc(-c2n[nH]c(=S)o2)cc1	19.2%	80.8%	–
CCc1ccc(Oc2cc(F)nc(N)n2)cc1	10.4%	9.71%	–
O=C(O)CCCCCN1C(=O)/C(=C/c2c[nH]c3ccccc23)SC1=S	126%	0%	–
Cc1ccsc1/C=c1\sc2nc(-c3cccs3)nn2c1=O	77.8%	22.3%	–
CCN1C(=O)/C(=C/c2ccc(N(CC)CC)cc2O)SC1=S	177%	0%	–
O=C(O)c1cccc(-c2ccc(/C=C3/SC(=S)N(c4cccc(C(F)(F)F)c4)C3=O)o2)c1	449%	0%	–
O=C(c1cc(-c2ccc(Cl)s2)nc2ccccc12)N1CCOCC1	156%	0%	–
Cc1nnc2c(Oc3ccc(Cl)cc3)nc3cc(Cl)ccc3n12	114%	0%	–
O=C(O)C1CSC(c2cccnc2)N1 (stereo unspecified)	144%	0%	–
Cc1ccn2c(Nc3ccccc3C)c(-c3ccc(O)cc3)nc2c1	130%	0%	–
O=[N+]([O-])c1ccc(Cl)cc1Sc1nc2ccccc2s1	8.2%	91.8%	–
Nc1nc(Cl)cc(Oc2ccccc2F)n1	52.4%	47.6%	–
Cc1ccc2nc(-c3ccc(Cl)s3)c(Nc3ccc(Cl)cc3)n2c1	113%	0%	–

SMILES	percent fibril formation relative to control (Transthyretin [2])	inhibition (Transthyretin [3])	other results
O=C(O)C1CSC(c2ccc(O)cc2)N1 (stereo unspecified)	120%	0%	–
O=C1OC(c2ccc(Cl)cc2Cl)=N/C1=C/c1ccc(Cl)c(Cl)c1	138%	0%	–
COc1cc(C2NC(C(=O)O)CS2)ccc1O (stereo unspecified)	116%	0%	–
CCOC(=O)c1sc(=S)n(-c2ccc(Br)cc2)c1N	164%	0%	–
O=C(O)c1ccc(Cl)c(N2C(=O)C3C4CCC(C4)C3C2=O)c1 (stereo in doubt; 33)	62.2%	37.8%	–
COc1cc(CO)ccc1Oc1ccc([N+](=O)[O-])cc1	–	–	Activity (Transthyretin [1]): 89.5%
Cc1nc2c(ccc3ccccc32)c(O)c1CN(C)Cc1ccccc1	105%	0%	–
Cc1ccc2nc(NC(=O)c3ccccc3O)sc2c1	368%	0%	–
O=C(NC1CC1)c1cc(Sc2cccc(Cl)c2)nc2ccccc12	41.8%	58.2%	–
O=c1c2sccc2n(Cc2ccc(F)cc2Cl)c(=O)n1-c1cc(F)ccc1F	117%	0%	–
Nc1cc(O)nc(SCC(=O)N2CCOCC2)n1	112%	0%	–
O=C1/C(=C\c2cccc(O)c2)SC(=S)N1c1ccc(F)cc1	309%	0%	–
Nc1nc(F)cc(Oc2ccccc2F)n1	54.4%	45.6%	–
O=Cc1ccc(Oc2ccccc2)c(O)c1	–	–	Activity (Transthyretin [1]): 112%
Cc1ccccc1C1=N/C(=C\c2sccc2C)C(=O)O1	115%	0%	–
O=c1/c(=C\c2ccccc2Cl)sc2nc3ccccc3n12	71%	29.1%	–
COc1cc(CO)ccc1Oc1ccc([N+](=O)[O-])cc1[N+](=O)[O-]	–	–	Activity (Transthyretin [1]): 28%
O=C1/C(=C\c2ccco2)SC(=S)N1c1cccc(F)c1	340%	0%	–
COc1cccc(C(=O)NC(c2ccccc2)c2cc(Cl)c3cccnc3c2O)c1 (stereo unspecified)	34.7%	65.3%	–
O=c1c2ccccc2nc2sc(Nc3ccc(F)cc3F)nn12	-2.03%	102%	–
CCN(CC)CCCN(Cc1ccco1)C(=S)Nc1ccc(OC)cc1	107%	0%	–
Cc1ccc(C2NC(C(=O)O)CS2)cc1 (stereo unspecified)	14.3%	85.7%	–
O=C1CCCC2=C1C(c1cccc(O)c1)NC(=S)N2 (stereo unspecified)	106%	0%	–
